Reference: ChEMBL document CHEMBL4673206, “Truncated Latrunculins as Actin Inhibitors Targeting Plasmodium falciparum Motility and Host Cell Invasion” (J Med Chem, 2016)

How the values were obtained:
[1] = Inhibition of actin polymerisation in trophozoite-stage of plasmodium falciparum infected in human erythrocytes assessed as parasite growth inhibition measured after 72 hrs by SYBR dye based FACSort flow cytometry analysis; format: cell-based
Summary of the method: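 Mature pigmented trophozoites at 0.1% parasitemia, 2% hematocrit, exposed to compound over two invasion cycles for 72 h at 37°C. Fixed with 0.25% glutaraldehyde for 1 h at room temperature, washed, stained with SYBR green, and counted by flow cytometry. Triplicate wells.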

HEK293 = assay: Cytotoxicity against HEK293 cells assessed as reduction in cell viability incubated for 24 hrs by resazurin staining based assay; conditions: human, hek293, 24 h
Summary of the method: (§1)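 HEK293 and HepG2 seeded at 3000 and 5000 cells/well in DMEM with 10% FBS and left to attach 24 h (37°C, 5% CO2). Compounds added as a 1:3 serial dilution from 100 µM top concentration (0.5% DMSO final, 5% FBS final) for 24 h. Resazurin 10 µM added, 3 h, fluorescence at 560/590. Viability normalised to untreated and 100 µM tamoxifen wells; triplicate wells.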

[2] = Inhibition of actin polymerisation in Toxoplasma gondii RH infected in human HFF cells assessed as reduction in invasion incubated for 20 mins prior to infection in HFF cells followed by 1 hr incubation under 5% CO2 and subsequent incubation for 72 hrs in DMEM medium 5% CO2 by crystal violet staining based analysis
HepG2 = assay: Cytotoxicity against human HepG2 cells assessed as reduction in cell viability incubated for 24 hrs by resazurin staining based assay; conditions: hepg2, 24 h; summary of the method: as §1
[3] = Selectivity index, ratio of CC50 for cytotoxicity against human HepG2 cells to EC50 for inhibition of actin polymerisation in trophozoite-stage of plasmodium falciparum; format: toxicity, cell-based; conditions: read-out: Ratio CC50/EC50
[4] = Selectivity index, ratio of CC50 for cytotoxicity against human HEK293 cells to EC50 for inhibition of actin polymerisation in trophozoite-stage of plasmodium falciparum; format: toxicity, cell-based; conditions: read-out: Ratio CC50/EC50
G-actin polymerization [5] = assay: Inhibition of KMEI-induced pyrene-labelled G-actin polymerization (unknown origin) at 100 uM preincubated for 1 min followed by KMEI addition and measured at 15 secs interval for 90 mins by spectrofluorimetric analysis relative to control; conditions: human, time 91 min
Summary of the method: (§2)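 Converted to Mg2+ form with EGTA/MgCl2 for 2 min at room temperature; final actin 2.5 µM. Compound in DMSO added for 1 min, then polymerisation started with KMEI (50 mM KCl, 10 mM imidazole pH 7, 1 mM MgCl2, 1 mM EGTA). Fluorescence ex 365/em 407 nm read every 15 s for 90 min; triplicate.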

G-actin polymerization [6] = assay: Inhibition of KMEI-induced pyrene-labelled G-actin polymerization (unknown origin) at 10 uM preincubated for 1 min followed by KMEI addition and measured at 15 secs interval for 90 mins by spectrofluorimetric analysis relative to control; conditions: human, time 91 min; summary of the method: as §2

Structure (SMILES): COc1ccc(CN2C(=O)SC[C@H]2C2(OC)CC(O)CCO2)cc1 (stereo not given in full)
- EC50 [1]: > 100 µM

Structure (SMILES): COc1ccc(CN2C(=O)SC[C@H]2C2(OC)CC(OC(=O)c3ccc(I)cc3)CCO2)cc1 (mixture of isomers)
- EC50 [1]: 49 µM

Structure (SMILES): COc1ccc(CN2C(=O)SC[C@H]2C2(OC)CC(OC(=O)c3cc(C)ccc3-c3cccs3)CCO2)cc1 (mixture of isomers)
- EC50 [1]: 10 µM

Structure (SMILES): COc1ccc(CN2C(=O)SC[C@H]2C2(OC)CC(OC(=O)c3ccco3)CCO2)cc1 (mixture of isomers)
- EC50 [1]: 62 µM

Structure (SMILES): COc1ccc(CN2C(=O)SC[C@H]2C2(OC)CC(OC(=O)c3ccc(C)cc3-c3ccccc3)CCO2)cc1 (mixture of isomers)
- EC50 [1]: 13 µM

Structure (SMILES): CCCCC(=O)OC1CCOC(OC)([C@@H]2CSC(=O)N2Cc2ccc(OC)cc2)C1 (mixture of isomers)
- CC50 (HEK293): 103 µM
- EC50 [2]: > 100 µM
- CC50 (HepG2): 111 µM
- selectivity ratio [3]: 1
- selectivity ratio [4]: 1
- EC50 [1]: 66 µM

Structure (SMILES): COc1ccc(CN2C(=O)SC[C@H]2C2(OC)CC(OC(=O)c3cccc(I)c3)CCO2)cc1 (mixture of isomers)
- EC50 [1]: 49 µM

Structure (SMILES): COc1ccc(CN2C(=O)SC[C@H]2C2(OC)CC(OC(=O)c3ccccc3C3=CCCCC3)CCO2)cc1 (mixture of isomers)
- CC50 (HEK293): 109 µM
- EC50 [2]: 16 µM
- CC50 (HepG2): 123 µM
- inhibition at 1.5 h, 100 µM (G-actin polymerization [5]): < 10%
- selectivity ratio [3]: 15
- selectivity ratio [4]: 14
- EC50 [1]: 7 µM
- inhibition at 1.5 h, 10 µM (G-actin polymerization [6]): < 10%

Structure (SMILES): COc1ccc(CN2C(=O)SC[C@H]2C2(OC)CC(OC(=O)c3ccccc3-c3cccc4ccccc34)CCO2)cc1 (mixture of isomers)
- CC50 (HEK293): 99 µM
- EC50 [2]: 16 µM
- CC50 (HepG2): 90 µM
- inhibition at 1.5 h, 100 µM (G-actin polymerization [5]): < 10%
- selectivity ratio [3]: 15
- selectivity ratio [4]: 17
- EC50 [1]: 7 µM
- inhibition at 1.5 h, 10 µM (G-actin polymerization [6]): < 10%

Structure (SMILES): COc1ccc(CN2C(=O)SC[C@H]2C2(OC)CC(OC(=O)c3ccccc3I)CCO2)cc1 (mixture of isomers)
- inhibition at 1.5 h, 100 µM (G-actin polymerization [5]): < 10%
- EC50 [1]: 17 µM
- inhibition at 1.5 h, 10 µM (G-actin polymerization [6]): < 10%

Structure (SMILES): CCC/C=C/c1ccccc1C(=O)OC1CCOC(OC)([C@@H]2CSC(=O)N2Cc2ccc(OC)cc2)C1 (mixture of isomers)
- EC50 [1]: 49 µM

Structure (SMILES): COc1ccc(CN2C(=O)SC[C@H]2C2(OC)CC(OC(=O)C3CCCC3)CCO2)cc1 (mixture of isomers)
- EC50 [2]: > 100 µM
- EC50 [1]: 66 µM

Structure (SMILES): COc1ccc(CN2C(=O)SC[C@H]2C2(OC)CC(OC(=O)c3ccc(-c4cccs4)cc3)CCO2)cc1 (mixture of isomers)
- EC50 [1]: 24 µM

Structure (SMILES): COc1ccc(CN2C(=O)SC[C@H]2C2(OC)CC(OC(=O)c3ccccc3)CCO2)cc1 (mixture of isomers)
- EC50 [1]: 31 µM

Structure (SMILES): COc1ccc(CN2C(=O)SC[C@H]2C2(OC)CC(OC(=O)c3ccc(C)cc3-c3cccs3)CCO2)cc1 (mixture of isomers)
- EC50 [1]: 15 µM

Structure (SMILES): COc1ccc(CN2C(=O)SC[C@H]2C2(OC)CC(OC(=O)c3ccccc3-c3cccs3)CCO2)cc1 (mixture of isomers)
- EC50 [2]: 19 µM
- inhibition at 1.5 h, 100 µM (G-actin polymerization [5]): < 10%
- EC50 [1]: 7 µM
- inhibition at 1.5 h, 10 µM (G-actin polymerization [6]): < 10%

Structure (SMILES): COc1ccc(CN2C(=O)SC[C@H]2C2(OC)CC(OC(=O)c3cccc(-c4cccs4)c3)CCO2)cc1 (mixture of isomers)
- EC50 [1]: 18 µM

Structure (SMILES): C/C1=C/C(=O)O[C@@H]2C[C@@H](CC[C@H](C)/C=C\CC1)O[C@@](O)([C@@H]1CSC(=O)N1)C2 [LATRUNCULIN B]
- inhibition at 1.5 h, 100 µM (G-actin polymerization [5]): 100%
- EC50 [1]: 44 µM
- inhibition at 1.5 h, 10 µM (G-actin polymerization [6]): 100%
